In ChEMBL document CHEMBL5344453, “Selective Recognition of c-KIT 1 G-Quadruplex by Structural Tuning of Heteroaromatic Scaffolds and Side Chains” (ACS Med Chem Lett, 2024):

Key:
[1] = system: Quadruplex DNA; assay: Stabilization of G-quadruplex c-MYC 5-FAM-TGGGGAGGGTGGGGAGGGTGGGGAAGG-TAMRA- 3 (unknown origin) assessed as change in melting temperature at 1 uM incubated for 1 hr in dark condition by FRET-based melting assay; type: nucleic-acid assay
Summary of the method: (§1)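 FRET melting of dual-fluorophore-tagged oligonucleotides (200 nM) in 60 mM potassium cacodylate buffer, pH 7.4, with ligand at 1 μM; ΔTm taken against the ligand-free oligonucleotide Tm as control.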

[2] = system: Quadruplex DNA; assay: Stabilization of G-quadruplex VEGF 5-FAM-CGGGGCGGGCCGGGGGCGGGGT-TAMRA-3 (unknown origin) assessed as change in melting temperature at 1 uM incubated for 1 hr in dark condition by FRET-based melting assay; type: nucleic-acid assay; summary of the method: as §1
[3] = system: Quadruplex DNA; assay: Stabilization of 5-FAM/3-TAMRA labelled G-quadruplex c-KIT1 5-FAM-GGGAGGGCGCTGGGAGGAGGG-TAMRA-3 (unknown origin) assessed as change in melting temperature incubated for 1 hr in dark condition by FRET-based melting assay; type: nucleic-acid assay; conditions: dose 1-10 µM
Summary of the method: (§2)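 FRET melting of dual-fluorophore (FAM/TAMRA) tagged G-quadruplex (200 nM) in 60 mM potassium cacodylate, pH 7.4. The screen used 1 μM ligand; dose series used 1, 3, 5, 7 and 10 μM. ΔTm was taken against the Tm of the same oligonucleotide without ligand.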

[4] = system: Quadruplex DNA; assay: Stabilization of G-quadruplex c-KIT1 5-FAM-GGGAGGGCGCTGGGAGGAGGG-TAMRA-3 (unknown origin) assessed as change in melting temperature at 3 uM incubated for 1 hr in dark condition by FRET-based melting assay; type: nucleic-acid assay; summary of the method: as §2
[5] = system: Quadruplex DNA; assay: Stabilization of G-quadruplex c-KIT1 5-FAM-GGGAGGGCGCTGGGAGGAGGG-TAMRA-3 (unknown origin) assessed as change in melting temperature at 5 uM incubated for 1 hr in dark condition by FRET-based melting assay; type: nucleic-acid assay; summary of the method: as §2
[6] = system: Quadruplex DNA; assay: Stabilization of G-quadruplex c-MYC 5-FAM-TGGGGAGGGTGGGGAGGGTGGGGAAGG-TAMRA- 3 (unknown origin) assessed as change in melting temperature at 10 uM incubated for 1 hr in dark condition by FRET-based melting assay; type: nucleic-acid assay; summary of the method: as §2
[7] = system: Quadruplex DNA; assay: Binding affinity to excessive G-quadruplex c-KIT2 5-FAM-GGGCGGGCGCGAGGGAGGGG-TAMRA-3 (unknown origin) assessed as fold increase in fluorescence intensity at 1 uM incubated for 1 hr in dark condition by fluorescence spectroscopy assay; type: nucleic-acid assay
Summary of the method: (§3)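 Fluorimetric titration in 100 mM Tris-KCl buffer, pH 7.4. Ligand fixed at 1.0 μM and titrated with increasing concentrations of each G-quadruplex until fluorescence saturation. The fold increase in ligand fluorescence intensity was read, and Kd was derived from the titration plot.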

[8] = system: Quadruplex DNA; assay: Binding affinity to excessive G-quadruplex VEGF 5-FAM-CGGGGCGGGCCGGGGGCGGGGT-TAMRA-3 (unknown origin) assessed as fold increase in fluorescence intensity at 1 uM incubated for 1 hr in dark condition by fluorescence spectroscopy assay; type: nucleic-acid assay; summary of the method: as §3
[9] = target: Quadruplex DNA; assay: Binding affinity to G-quadruplex c-KIT1 5-FAM-GGGAGGGCGCTGGGAGGAGGG-TAMRA-3 (unknown origin) assessed as dissociation constant by fluorescence spectroscopy assay; type: nucleic-acid assay
[10] = target: Quadruplex DNA; assay: Binding affinity to G-quadruplex VEGF 5-FAM-CGGGGCGGGCCGGGGGCGGGGT-TAMRA-3 (unknown origin) assessed as dissociation constant by fluorescence spectroscopy assay; type: nucleic-acid assay
Summary of the method: (§4)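 Fluorimetric titration of ligand held at 1.0 μM with increasing concentrations of G4 or dsDNA until saturation. Change in ligand fluorescence intensity was fitted for Kd. Run in 100 mM Tris-KCl buffer, pH 7.4.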

[11] = target: Quadruplex DNA; assay: Binding affinity to G-quadruplex c-MYC 5-FAM-TGGGGAGGGTGGGGAGGGTGGGGAAGG-TAMRA-3 (unknown origin) assessed as dissociation constant by fluorescence spectroscopy assay; type: nucleic-acid assay; summary of the method: as §4
[12] = target: Quadruplex DNA; assay: Binding affinity to G-quadruplex c-KIT 2 5-FAM-GGGCGGGCGCGAGGGAGGGG-TAMRA-3 (unknown origin) assessed as dissociation constant by measuring thermogram by isothermal titration calorimetry (ITC) assay; type: nucleic-acid assay
Summary of the method: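 ITC of ligand binding to folded G4 in 100 mM Tris-KCl buffer, pH 7.4. Kd and stoichiometry were obtained from the isothermal heat curve and binding isotherm.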

[13] = system: K562; assay: Cytotoxicity against human c-KIT-positive K562 cells assessed as cell viability measured after 24 hrs by XTT formazan assay; type: functional, cell-based; conditions: K562, 24 h
[14] = system: MCF7; assay: Cytotoxicity against human MCF7 cells assessed as cell viability measured after 24 hrs by XTT formazan assay; type: functional, cell-based; conditions: MCF7, 24 h
[15] = system: K562; assay: Attenuation of proto-oncogene expression in human c-KIT-positive K562 cells assessed as reduction in c-KIT oncogene expression at 3 uM measured after 24 hrs by qRT-PCR analysis relative to control; type: functional
Summary of the method: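 K562 cells treated 24 h at two doses per ligand (3 and 6 μM, 5.5 and 11 μM; positive control 2 and 4 μM). c-KIT, c-MYC and BCL-2 mRNA measured by qRT-PCR and normalized to housekeeping gene 18s, relative to untreated control.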

[16] = Reduction of BCL-2 oncogene expression in human K562 cells transfected with BCL-2 plasmid construct assessed as reduction in luciferase expression at 3 uM measured after 36 hrs by luciferase reporter assay; type: functional
Summary of the method: (§5)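 K562 cells were transfected with luciferase plasmids carrying the c-KIT, c-MYC or BCL-2 promoter G4. They were then treated with ligand (3 and 6 μM or 5.5 and 11 μM), and relative luciferase expression was measured.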

[17] = Reduction of BCL-2 oncogene expression in human K562 cells transfected with BCL-2 plasmid construct assessed as reduction in luciferase expression at 6 uM measured after 36 hrs by luciferase reporter assay; type: functional; summary of the method: as §5
[18] = Reduction of c-KIT protein expression in human K562 cells at 3 uM measured after 24 hrs by Western blotting analysis relative to control; type: functional
Summary of the method: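 K562 cells were treated with ligand (3 and 6 μM or 5.5 and 11 μM). c-KIT protein was measured by Western blot with GAPDH as the housekeeping reference, relative to control.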

[19] = system: K562; assay: Induction of cell cycle arrest in human K562 cells assessed as accumulation at G0/G1 phase at 6 uM incubated for 24 hrs by propidium iodide based assay; type: functional
Summary of the method: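 K562 cells were treated with ligand (3 and 6 μM or 5.5 and 11 μM) and stained with propidium iodide. The fraction of cells in each cell-cycle phase was determined by flow cytometry.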

[20] = system: K562; assay: Induction of apoptosis in human K562 cells assessed as cell death at 6 uM incubated for 24 hrs by FITC-Annexin V and PI analysis relative to control; type: functional
Summary of the method: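 K562 cells after ligand treatment dual-stained with annexin V and propidium iodide. Apoptotic cell populations (early and late) scored by flow cytometry dot plot analysis.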

## CN(C)CCCNC(=O)c1ccc(-n2cc(-c3ccc4[nH]c5ccccc5c4c3)nn2)cc1
[1]
  ΔTm: 3.2 °C
[2]
  ΔTm: 3.5 °C
[3]
  Activity: Dose-Dependent Effect
[4]
  ΔTm: 22.6 °C
[5]
  ΔTm: 25.5 °C
[6]
  ΔTm: 17.3 °C
[7]
  fold change (FC): 1.6
[8]
  fold change (FC): 2.1
[9]
  Kd: 1.4 µM
[10]
  Kd: 2.9 µM
[11]
  Kd: 2.7 µM
[12]
  Kd: 20.9 µM
[13]
  IC50: 6.2 µM
[14]
  IC50: 19.8 µM
[15]
  inhibition at 3 µM: 28%
[16]
  inhibition at 3 µM: 7.8%
[17]
  inhibition at 6 µM: 15.8%
[18]
  inhibition at 3 µM: 23.3%
[19]
  Activity: 79.7%
[20]
  Activity: 63%
